Assay [1] relates to AR protein level in T98G cells. Description: AR downregulation in T98G cells by Western blotting. Format: cell-based, human. Conditions: 100 nM, 12 h. In a few lines: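 Cells in 6-well plates treated with test compound or DMSO (T98G screens at 100 or 50 nM for 12 h). Lysed in RIPA with protease inhibitors (10 min on ice), spun at 10,000g for 10 min, protein by BCA. 50 µg resolved on 10% SDS-PAGE, transferred to PVDF, blocked 2 h in 5% milk/TBS-T. Anti-AR or anti-AR-V7 primary overnight at 4 °C, secondary 60 min at RT, chemiluminescence. Band gray values quantified.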
For orientation: A western blot detects proteins with antibodies after separation by electrophoresis.

Assay [2] has as its system AR-overexpressed GBM cell lines U87 and T98G. Format: cell-based, human. Conditions: summary of Table 1. In a few lines: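 MTT assay in T98G and U87 cells kept in RPMI1640 or DMEM with 10% FBS and penicillin/streptomycin at 37 °C, 5% CO2. MTT 1 mg/mL for 2 h at 37 °C, formazan dissolved in DMSO, A570 read. Eight replicates; IC50 by nonlinear regression.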

The structures appear in SMILES notation.

As for `COc1ccc(OC)c(COc2cc(NC(=O)c3ccc([N+](=O)[O-])cc3)ccc2NS(C)(=O)=O)c1` [Compound 13, N-(3-((2,5-Dimethoxybenzyl)oxy)-4-(methylsulfonamido)phenyl)-4-nitrobenzamide], the “AR downregulation activity at 100 nM” value in assay [1] is “significant AR downregulation activity”.

Take `COc1ccc(OC)c(COc2cc(NC(=O)c3cccc(Br)c3)ccc2NS(C)(=O)=O)c1` [Compound 15, 3-Bromo-N-(3-((2,5-dimethoxybenzyl)oxy)-4-(methylsulfonamido)phenyl)benzamide]: in assay [1], the “AR downregulation activity at 100 nM” value was “significant AR downregulation activity”.

On to `COc1ccc(OC)c(COc2cc(NC(=O)c3ccc(SC)cc3)ccc2NS(C)(=O)=O)c1` [Compound 19, N-(3-((2,5-Dimethoxybenzyl)oxy)-4-(methylsulfonamido)phenyl)-4-(methylthio)benzamide], for which the “AR downregulation activity at 100 nM” value in assay [1] is “significant AR downregulation activity”. For the molecule `CCCCCC(=O)Nc1ccc(NS(C)(=O)=O)c(OCc2cc(OC)ccc2OC)c1` [Compound 30, N-(3-((2,5-Dimethoxybenzyl)oxy)-4-(methylsulfonamido)phenyl)hexanamide], in assay [2], the “activity in GBM cell growth inhibition (SAR wording)” value is recorded as “lower activity”.

In the case of `COc1ccc(OC)c(COc2cc(NC(=O)c3ccc(OC(F)(F)F)cc3)ccc2NS(C)(=O)=O)c1` [Compound 33, N-(3-((2,5-Dimethoxybenzyl)oxy)-4-(methylsulfonamido)phenyl)-4-(trifluoromethoxy)benzamide], the “AR downregulation activity at 100 nM” value in assay [1] is “significant AR downregulation activity”. With `COc1ccc(OC)c(COc2cc(NC(=O)c3ccccc3C)ccc2NS(C)(=O)=O)c1` [Compound 34, N-(3-((2,5-Dimethoxybenzyl)oxy)-4-(methylsulfonamido)phenyl)-2-methylbenzamide], the “AR downregulation activity at 100 nM” value in assay [1] is recorded as “significant AR downregulation activity”. For the molecule `COc1ccc(OC)c(COc2cc(NC(=O)c3cccs3)ccc2NS(C)(=O)=O)c1` [Compound 35, N-(3-((2,5-Dimethoxybenzyl)oxy)-4-(methylsulfonamido)phenyl)thiophene-2-carboxamide], the “activity in GBM cell growth inhibition (SAR wording)” value in assay [2] was “lower activity”. In addition, in assay [1], the “AR downregulation activity at 100 nM” value was “significant AR downregulation activity”. For `COc1ccc(OC)c(COc2cc(NC(=O)c3ccno3)ccc2NS(C)(=O)=O)c1` [Compound 36, N-(3-((2,5-Dimethoxybenzyl)oxy)-4-(methylsulfonamido)phenyl)isoxazole-5-carboxamide] the same measures were “lower activity” and “significant AR downregulation activity”. As for `COc1ccc(OC)c(COc2cc(NC(=O)CCCC(=O)Nc3ccc(NS(C)(=O)=O)c(OCc4cc(OC)ccc4OC)c3)ccc2NS(C)(=O)=O)c1` [Compound 37, N1,N5-Bis(3-((2,5-dimethoxybenzyl)oxy)-4-(methylsulfonamido)phenyl)glutaramide], the “activity in GBM cell growth inhibition (SAR wording)” value in assay [2] is recorded as “poor activity”. Further, the “AR downregulation activity at 100 nM” value in assay [1] is listed as “significant AR downregulation activity”.

Consider `COc1ccc(OC)c(COc2cc(NC(=O)COCC(=O)Nc3ccc(NS(C)(=O)=O)c(OCc4cc(OC)ccc4OC)c3)ccc2NS(C)(=O)=O)c1` [Compound 38, 2,2′-Oxybis(N-(3-((2,5-dimethoxybenzyl)oxy)-4-(methylsulfonamido)phenyl)acetamide)], for which the “activity in GBM cell growth inhibition (SAR wording)” value in assay [2] was “poor activity”. On to `COc1ccc(OC)c(COc2cc(NC(=O)OCCOC(=O)Nc3ccc(NS(C)(=O)=O)c(OCc4cc(OC)ccc4OC)c3)ccc2NS(C)(=O)=O)c1` [Compound 39, Ethane-1,2-diylbis((3-((2,5-dimethoxybenzyl)oxy)-4-(methylsulfonamido)phenyl)carbamate)], for which, in assay [2], the “activity in GBM cell growth inhibition (SAR wording)” value is recorded as “poor activity”.

Regarding `COc1ccc(OC)c(COc2cc(NC(=O)OCCOCCOCCOC(=O)Nc3ccc(NS(C)(=O)=O)c(OCc4cc(OC)ccc4OC)c3)ccc2NS(C)(=O)=O)c1` [Compound 40, (Ethane-1,2-diylbis(oxy))bis(ethane-2,1-diyl)bis((3-((2,5-dimethoxybenzyl)oxy)-4-(methylsulfonamido)phenyl)carbamate)], in assay [2], the “activity in GBM cell growth inhibition (SAR wording)” value was “poor activity”. `COc1ccc(OC)c(COc2cc(NC(=O)c3ccc(NC(=O)COCC(=O)Nc4ccc(C(=O)Nc5ccc(NS(C)(=O)=O)c(OCc6cc(OC)ccc6OC)c5)cc4)cc3)ccc2NS(C)(=O)=O)c1` [Compound 42, 4,4′-((2,2′-Oxybis(acetyl))bis(azanediyl))bis(N-(3-((2,5-dimethoxybenzyl)oxy)-4-(methylsulfonamido)phenyl)benzamide)]: in assay [2], the “activity in GBM cell growth inhibition (SAR wording)” value is on record as “poor activity”.

These data come from PMC11068032 (Journal of medicinal chemistry, 2023).
